# Reference: ChEMBL document CHEMBL2311525, “Design, synthesis, and pharmacological properties of new heteroarylpyridine/heteroarylpyrimidine derivatives as CB(2) cannabinoid receptor partial agonists” (J Med Chem, 2013)
# Columns and labels:
# Cannabinoid receptor 2 [1] = biological target: T1, Cannabinoid receptor 2 (Homo sapiens, UniProt P34972); experiment: Displacement of [3H]CP-55,940 from human recombinant CB2 receptor expressed in CHO cell membranes after 60 mins by scintillation counting analysis
# Homo sapiens = species on record: Homo sapiens; experiment: Selectivity index, ratio of Ki for human recombinant CB1 receptor to Ki for human recombinant CB2 receptor
# Cannabinoid receptor 1 [2] = biological target: Cannabinoid receptor 1 (Rattus norvegicus, UniProt P20272); experiment: Displacement of [3H]CP-55,940 from Sprague-Dawley rat brain CB1 receptor by scintillation counting analysis
# In short: (§1)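 Male Sprague-Dawley rat brain membranes, prepared by spinning at 2000g and then 40000g, in 50 mM Tris-HCl with 1 mM EDTA, 3 mM MgCl2 and 0.5% fatty-acid-free BSA, pH 7.4. Incubated with 1.0 nM [3H]CP-55,940, 40 μg protein/100 μL and test compound at 1 nM–10 μM. Filtered on GF/C. Ki by Cheng–Prusoff, n = 4.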
# Cannabinoid receptor 2 [3] = biological target: T2, Cannabinoid receptor 2 (Rattus norvegicus, UniProt Q9QZN9); experiment: Displacement of [3H]CP-55,940 from Sprague-Dawley rat spleen CB2 receptor by scintillation counting analysis
# T2 sequence (Q9QZN9 whole entry): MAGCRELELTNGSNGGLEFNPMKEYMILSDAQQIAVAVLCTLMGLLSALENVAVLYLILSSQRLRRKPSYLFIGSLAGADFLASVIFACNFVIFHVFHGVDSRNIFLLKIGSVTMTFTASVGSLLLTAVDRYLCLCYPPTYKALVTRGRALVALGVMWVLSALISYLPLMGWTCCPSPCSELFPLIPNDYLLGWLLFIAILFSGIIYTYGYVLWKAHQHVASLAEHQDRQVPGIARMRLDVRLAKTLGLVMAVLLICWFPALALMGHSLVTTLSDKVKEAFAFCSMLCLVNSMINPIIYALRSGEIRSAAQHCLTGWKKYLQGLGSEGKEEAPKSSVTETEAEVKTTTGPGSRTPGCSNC
# In short: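 Male Sprague-Dawley rat spleen membranes, prepared by spinning at 2000g and then 40000g, in 50 mM Tris-HCl with 1 mM EDTA, 3 mM MgCl2 and 0.5% fatty-acid-free BSA, pH 7.4. Filtered on GF/C.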
# Cannabinoid receptor 1 [4] = biological target: T3, Cannabinoid receptor 1 (Homo sapiens, UniProt P21554); experiment: Displacement of [3H]CP-55,940 from human recombinant CB1 receptor expressed in CHO cell membranes after 90 mins by scintillation counting analysis
# [5] = biological target: Cannabinoid receptor 1 (Rattus norvegicus) (UniProt P20272); experiment: Displacement of [3H]CP-55,940 from Sprague-Dawley rat brain CB1 receptor at 1 to 10000 nM by scintillation counting analysis; in short: as §1
# Cannabinoid receptor 1 [6] = biological target: T3, Cannabinoid receptor 1; experiment: Displacement of [3H]CP-55,940 from human recombinant CB1 receptor expressed in CHO cell membranes at 1 to 10000 nM after 90 mins by scintillation counting analysis
# In short: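 Membranes from CHO cells expressing hCB1, spun at 100000g, in 50 mM Tris-HCl with 0.5% BSA, 5 mM MgCl2 and 2.5 mM EDTA, pH 7.4. Incubated with 0.5 nM [3H]CP-55,940 and compound at 1 nM–10 μM for 90 min at 30 °C. Filtered on GF/C and counted. Ki by Cheng–Prusoff, n = 4.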
# Cannabinoid receptor 2 [7] = biological target: T1, Cannabinoid receptor 2; experiment: Agonist activity at human CB2 receptor expressed in CHO cells assessed as forskolin-stimulated [3H]cyclic-AMP accumulation by scintillation counting analysis; assay type: functional, cell-based
# Cannabinoid receptor 2 [8] = biological target: T1, Cannabinoid receptor 2; experiment: Agonist activity at human CB2 receptor expressed in CHO cells assessed as forskolin-stimulated [3H]cyclic-AMP accumulation by scintillation counting analysis relative to WIN 55,212-2; assay type: functional, cell-based
# In short: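 CHO cells stably expressing human CB2, 1 × 10^6 cells/assay, in buffered saline (10 mM MgCl2, 5 mM glucose, 5 mM HEPES, pH 7.4, 37 °C) with 0.5 mM Ro 20-1724. Preincubated 10 min at 37 °C, then tested with 1 μM forskolin. Stopped with cold 6% TCA and ether-extracted. cAMP read by [3H]cAMP competition binding to beef adrenal binding protein with charcoal separation.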
# T1 sequence (P34972 whole entry): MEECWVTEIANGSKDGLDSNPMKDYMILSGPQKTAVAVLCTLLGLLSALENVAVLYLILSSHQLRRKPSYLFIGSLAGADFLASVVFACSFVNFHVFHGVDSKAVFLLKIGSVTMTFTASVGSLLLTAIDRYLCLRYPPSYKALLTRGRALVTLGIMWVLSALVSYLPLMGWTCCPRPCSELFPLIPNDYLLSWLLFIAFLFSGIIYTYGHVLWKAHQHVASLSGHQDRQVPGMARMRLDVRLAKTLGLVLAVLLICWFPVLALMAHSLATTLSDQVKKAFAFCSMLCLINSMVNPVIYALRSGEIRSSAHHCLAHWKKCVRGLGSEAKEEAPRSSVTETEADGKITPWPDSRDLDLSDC
# T3 sequence (P21554 whole entry): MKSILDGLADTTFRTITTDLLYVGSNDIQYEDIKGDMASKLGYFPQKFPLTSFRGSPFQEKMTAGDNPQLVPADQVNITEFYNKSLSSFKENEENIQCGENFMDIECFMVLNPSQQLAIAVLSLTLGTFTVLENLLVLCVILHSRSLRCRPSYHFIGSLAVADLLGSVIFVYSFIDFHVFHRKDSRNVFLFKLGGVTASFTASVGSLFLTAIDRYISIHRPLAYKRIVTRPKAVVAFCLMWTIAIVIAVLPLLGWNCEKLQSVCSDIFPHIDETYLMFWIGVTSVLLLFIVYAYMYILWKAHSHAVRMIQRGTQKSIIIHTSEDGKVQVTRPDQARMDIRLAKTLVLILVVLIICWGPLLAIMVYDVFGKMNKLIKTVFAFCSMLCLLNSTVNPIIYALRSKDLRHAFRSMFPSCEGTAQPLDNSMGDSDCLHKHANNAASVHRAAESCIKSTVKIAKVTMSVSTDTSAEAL
# Sequence of Cannabinoid receptor 1 (Rattus norvegicus, UniProt P20272) (P20272 whole entry): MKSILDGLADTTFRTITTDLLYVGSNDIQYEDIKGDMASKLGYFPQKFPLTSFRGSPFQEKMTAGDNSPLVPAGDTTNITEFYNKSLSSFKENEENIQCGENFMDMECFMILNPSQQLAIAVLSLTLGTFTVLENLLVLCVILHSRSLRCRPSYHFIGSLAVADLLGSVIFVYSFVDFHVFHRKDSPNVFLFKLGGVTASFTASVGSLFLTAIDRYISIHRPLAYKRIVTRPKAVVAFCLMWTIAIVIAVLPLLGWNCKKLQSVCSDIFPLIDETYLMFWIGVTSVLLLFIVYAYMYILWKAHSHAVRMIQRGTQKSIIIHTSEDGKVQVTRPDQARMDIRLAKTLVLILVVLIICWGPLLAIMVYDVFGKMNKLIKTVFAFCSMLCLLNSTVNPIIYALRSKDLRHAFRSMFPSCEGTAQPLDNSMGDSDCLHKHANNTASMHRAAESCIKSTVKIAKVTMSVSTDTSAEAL
# Sequence of Cannabinoid receptor 1 (Rattus norvegicus) (P20272 whole entry): as above
SMILES,Ki (Cannabinoid receptor 2 [1]),Ratio Ki (Homo sapiens),Ki (Cannabinoid receptor 1 [2]),Ki (Cannabinoid receptor 2 [3]),Ki (Cannabinoid receptor 1 [4]),inhibition [5],inhibition (Cannabinoid receptor 1 [6]),EC50 (Cannabinoid receptor 2 [7]),Emax (Cannabinoid receptor 2 [8])
CCCCCn1cc(C(=O)NC2CCCCC2)c(=O)c2c(C(C)(C)C)nn(C)c21,3530 nM,> 2.8,> 10000 nM,4030 nM,> 10000 nM,19%,23%,,
CCCCCn1cc(C(=O)N[C@H]2CC[C@@H](C)CC2)c(=O)c2c(C)nn(C)c21,10.6 nM,68,750 nM,11.8 nM,723 nM,,,52 nM,16%
CCCCCn1cc(C(=O)NCC2CCCCC2)c(=O)c2c(C)nn(C)c21,372 nM,3,1040 nM,508 nM,1120 nM,,,1560 nM,41%
CCCCCn1cc(C(=O)NC2CCCCC2)c(=O)c2c(CC)nn(C)c21,469 nM,2,1120 nM,516 nM,957 nM,,,2350 nM,32%
CCCCCn1cc(C(=O)NC23CC4CC(CC(C4)C2)C3)c(=O)n2nc(-c3ccccc3)nc12,3.58 nM,146,560 nM,4.83 nM,523 nM,,,,
CCCCCn1cc(C(=O)NC(C)CCC(C)C)c(=O)c2c(C)nn(C)c21 (stereo not drawn),212 nM,8.5,2260 nM,262 nM,1800 nM,,,827 nM,46%
CCCCCn1cc(C(=O)NC2CCCCCC2)c(=O)c2cnn(C)c21,103 nM,44,5200 nM,130 nM,4550 nM,,,404 nM,56%
CCCCCn1cc(C(=O)NC2CCCCCC2)c(=O)c2c(-c3ccc(Cl)cc3)nn(C)c21,2830 nM,> 3.5,> 10000 nM,4050 nM,> 10000 nM,12%,17%,,
CCCCCn1cc(C(=O)NCc2ccccc2)c(=O)c2c(C)nn(C)c21,3650 nM,> 2.7,> 10000 nM,4520 nM,> 10000 nM,42%,38%,,
CCCn1cc(C(=O)NC2CCCCC2)c(=O)c2c(C)nn(C)c21,412 nM,1.8,832 nM,593 nM,758 nM,,,,
CCCCCn1cc(C(=O)NC2CCCCC2)c(=O)c2cnn(C)c21,237 nM,22,5650 nM,250 nM,5150 nM,,,872 nM,48%
CCCCCn1cc(C(=O)NC23CC4CC(CC(C4)C2)C3)c(=O)c2c(C)noc21,21 nM,69.9,1490 nM,26 nM,1470 nM,,,83 nM,97%
CCCCCn1cc(C(=O)NC23CC4CC(CC(C4)C2)C3)c(=O)c2c(C)nn(C)c21,9.51 nM,84,832 nM,11.4 nM,800 nM,,,49 nM,68%
CCCCCn1cc(C(=O)Nc2ccccc2)c(=O)c2c(C)nn(C)c21,524 nM,1.7,1020 nM,740 nM,865 nM,,,2160 nM,38%
CCCCCn1cc(C(=O)N[C@H]2CC[C@H](C)CC2)c(=O)c2c(C)nn(C)c21,11.4 nM,401,4800 nM,13.3 nM,4570 nM,,,58 nM,14%
CCCCCn1cc(C(=O)NC23CC4CC(CC(C4)C2)C3)c(=O)n2ncnc12,20 nM,35.6,850 nM,21 nM,712 nM,,,87 nM,60%
